The record followed here is ChEMBL document CHEMBL1121552, “Glycolipids as potential immunologic adjuvants” (1980).

What all share (assay type): functional
Experiment [1] is filed under the species Mus musculus. The experiment can be described thus: Geometric mean titer of mice receiving 5 ug compound along with vaccine was determined after 21 days. Summed up: (§1)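 ICR/Ha mice, groups of eight, were injected with an influenza hemagglutinin antigen vaccine plus adjuvant. Hemagglutination-inhibition antibody was assayed in sera taken 21 days post-injection. Titer is the reciprocal of the serum dilution, reported as the group geometric mean.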

For experiment [2], the species on record is Mus musculus. Kind of experiment: Mitogenic activity is evaluated in vitro against splenocyte culture from C58 mice; NA means no activity. A digest of the protocol: (§2)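 Washed splenocytes from C58 mice were plated at 6 x 10^5 viable lymphocytes per well in RPMI 1640 with 10% fetal calf serum. Compound dilutions were added with Con A, E. coli LPS, or medium alone and incubated at 37 °C for 3-4 days. [3H]thymidine was then added, and cells were harvested 4 h later. Counts are geometric means of four replicate wells.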

The species named for experiment [3] is Mus musculus. Kind of experiment: Geometric mean titer of mice receiving 50 ug compound along with vaccine was determined after 21 days. Summed up:
as §1

Experiment [4] is filed under the species Mus musculus. Kind of experiment: Mitogenic activity is evaluated in vitro against splenocyte culture from C58 mice; mitogenic. Summed up: as §2

The source made the active and inactive calls. The calls are words filed in the database; no cut-off is given here.

For `CCCCCCCC/C=C\CCCCCCCCSC1OC(C)C(O)C(O)C1O` (stereo unspecified), the Activity in the experiment filed under Mus musculus [1] worked out at 61.69. On the same count and under the same terms, with `CC1OC(SCCC23C[C@H]4C[C@@H](C2)C[C@@H](C3)C4)C(O)C(O)C1O` (stereo partly specified) the figure was 47.57.

For `CC(C)CCC[C@@H](C)[C@H]1CC[C@H]2[C@@H]3CC=C4C[C@@H](OCCCCCCS[C@@H]5O[C@@H](CO)[C@@H](O[C@@H]6O[C@@H](CO)[C@H](O)[C@H](O)[C@@H]6O)[C@H](O)[C@@H]5O)CC[C@]4(C)[C@H]3CC[C@]12C`, the outcome in the experiment listed under Mus musculus [2] was inactive. The compound further came in with an Activity in the experiment filed under Mus musculus [3] of 40. As for `CC(=O)N[C@H]1C(O)O[C@H](CO)[C@@H](O)[C@@H]1O[C@H](C)C(=O)N[C@@H](C)C(=O)N[C@H](CCC(=O)O)C(N)=O` (stereo partly specified) [MURAMYL DIPEPTIDE], the Activity result was “Mitogenic” in the experiment listed under Mus musculus [4] and 40 in the experiment filed under Mus musculus [3]. Regarding `CC(C)CCCC(C)C1CCC2C3CC=C4CC(OCCC#CCCSC5OC(C)C(O)C(O)C5O)CCC4(C)C3CCC12C` (stereo unspecified), the result in the experiment filed under Mus musculus [2] was inactive. The Activity in the experiment listed under Mus musculus [3] was found to be 33.64.

In the case of `CC1OC(SCCCc2ccc(C(F)(F)C(F)(F)c3ccccc3)cc2)C(O)C(O)C1O` (stereo unspecified), the Activity in the experiment filed under Mus musculus [1] is 33.64. Consider `CC(C)CCCC(C)C1CCC2C3CC=C4CC(OCCCCCCSC5OC(C)C(O)C(O)C5O)CCC4(C)C3CCC12C` (stereo unspecified), for which, in the experiment filed under Mus musculus [2], the result was inactive. This compound showed an Activity in the experiment listed under Mus musculus [1] of 28.28.
